PREPL inh – inhibits the human prolyl oligopeptidase-like enzyme | Q4J6C6 | AID 2751 | inhibition, % at 5.96 µM | 320,000 compounds, 0.68% hits | recombinant PREPL, fluorescence polarization activity-based probe; in the data active = inhibition above about 43%;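 also: 0% = enzyme with DMSO and 100% = wells lacking enzyme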
MEKK2mut PB1 HTS – signal of MEK5 binding to mutant human MEKK2 PB1 domain; bead flow cytometry, Alexa488-MEK5 binding to MEKK2 mutant; percent response, % at 10 µM; 290,000 compounds, 0.35% hits; AID 1530; in the data active = percent response above about 24%, passing the limit was not always enough
Apaf-1 inh – human Apaf-1 inhibition; AID 489030; reconstituted apoptosome caspase-3 activity, DEVD-Rh110 fluorescence; O14727; inhibition, % at 20 µM; 330,000 compounds, 0.71% hits; active = inhibition of at least 40% at 20 µM;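 also: plate controls were DMSO wells for no effect and DEVD-CHO caspase inhibitor wells for full effect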
Target sequence (O14727 whole entry, looked up): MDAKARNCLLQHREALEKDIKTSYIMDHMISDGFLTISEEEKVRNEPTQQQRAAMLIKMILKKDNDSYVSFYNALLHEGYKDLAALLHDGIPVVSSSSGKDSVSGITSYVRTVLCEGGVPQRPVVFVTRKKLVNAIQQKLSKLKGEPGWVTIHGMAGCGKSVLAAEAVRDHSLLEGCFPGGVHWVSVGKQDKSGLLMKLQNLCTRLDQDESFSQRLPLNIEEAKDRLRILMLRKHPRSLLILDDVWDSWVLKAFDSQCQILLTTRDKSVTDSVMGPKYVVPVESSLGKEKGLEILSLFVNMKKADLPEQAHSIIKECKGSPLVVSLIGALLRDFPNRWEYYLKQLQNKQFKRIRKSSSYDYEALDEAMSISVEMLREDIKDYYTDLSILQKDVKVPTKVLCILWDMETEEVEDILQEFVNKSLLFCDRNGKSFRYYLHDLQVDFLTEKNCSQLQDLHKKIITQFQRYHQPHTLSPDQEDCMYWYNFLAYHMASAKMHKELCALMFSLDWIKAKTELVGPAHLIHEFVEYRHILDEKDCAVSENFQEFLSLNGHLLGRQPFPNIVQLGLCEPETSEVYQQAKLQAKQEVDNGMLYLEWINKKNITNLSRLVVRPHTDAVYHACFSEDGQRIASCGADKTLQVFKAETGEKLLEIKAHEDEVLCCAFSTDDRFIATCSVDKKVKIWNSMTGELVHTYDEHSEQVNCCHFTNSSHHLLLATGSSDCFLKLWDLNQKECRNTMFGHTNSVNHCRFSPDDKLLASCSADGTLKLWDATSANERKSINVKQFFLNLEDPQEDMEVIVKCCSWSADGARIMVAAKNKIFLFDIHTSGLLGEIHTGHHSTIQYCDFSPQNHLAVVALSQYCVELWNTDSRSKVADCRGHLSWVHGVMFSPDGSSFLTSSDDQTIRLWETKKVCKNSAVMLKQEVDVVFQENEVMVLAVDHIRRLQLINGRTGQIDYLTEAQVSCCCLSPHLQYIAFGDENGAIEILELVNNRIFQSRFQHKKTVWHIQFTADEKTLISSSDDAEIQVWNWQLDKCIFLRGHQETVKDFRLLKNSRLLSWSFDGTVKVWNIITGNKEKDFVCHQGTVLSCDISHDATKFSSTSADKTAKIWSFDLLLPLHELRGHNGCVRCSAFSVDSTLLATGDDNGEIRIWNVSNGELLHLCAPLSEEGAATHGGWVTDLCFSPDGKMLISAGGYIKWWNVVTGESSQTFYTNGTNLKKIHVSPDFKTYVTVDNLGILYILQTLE
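Material: reconstituted apoptosome with Apaf-1, cytochrome c, caspase-9, procaspase-3, dATP; medium: pH 7.5 Hepes buffer with CHAPS, BSA, DTT; also added: cytochrome c and DEVD-Rh110 substrate; timing: 30 min plus 50 min, RT; signal: Rh110 fluorescence intensity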
UBC13 inh – blocks human UBC13 polyubiquitin chain formation | P61088 | TR-FRET | inhibition, % at 20 µM | 330,000 compounds, 0.47% hits | AID 485273; in the data active = inhibition above about 45%, passing the limit was not always enough
MEKK3 PB1 HTS – raises or lowers MEK5 binding to the human MEKK3 PB1 domain | AID 1529 | Q99759 | binding response (% of control), % at 10 µM | 290,000 compounds, 1.4% hits | bead-based flow cytometry, Alexa488-MEK5 binding to MEKK3; actives lie on both sides; 0 = blocked by unlabeled MEK5, 100 = vehicle;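 active = binding response more than 3 SD above or below the average of its plate-row segment, actives on both sides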;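 also: Alexa488 bead fluorescence after subtracting the streptavidin-only scavenger bead signal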
MEKK2 WT-MEK5 – raises or lowers MEK5 binding to wildtype human MEKK2 PB1 domain | Q9Y2U5 | bead flow cytometry, Alexa488-MEK5 binding to MEKK2 WT; actives lie on both sides | binding response (% of control), % at 10 µM | 290,000 compounds, 1.1% hits | AID 1531; in the data active = binding response below about 67% or above about 130%
MEKK2wt confirm – raises or lowers MEK5 binding to wildtype human MEKK2, retest; shares compounds with MEKK3 PB1 HTS; bead flow cytometry, Alexa488-MEK5 binding to MEKK2 WT; actives lie on both sides; binding response (% of control), % at 10 µM; 5,900 compounds, 2.4% hits; AID 1892; in the data active = binding response below about 16% or above about 210%; inactive = in between
MEKK2mut confirm – signal of MEK5 binding to mutant human MEKK2, retest | shares compounds with MEKK3 PB1 HTS | 5,900 compounds, 2% hits | bead flow cytometry, Alexa488-MEK5 binding to MEKK2 mutant | AID 1893 | percent response, % at 10 µM; in the data active = percent response mostly above about 71%, no sharp cut-off; inactive = mostly below about 38%;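 also: higher means compound restores mutant binding toward wildtype level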
MEKK3-MEK5 inh – MEKK3-MEK5 PB1 inhibition, single concentration confirmation; shares compounds with MEKK3 PB1 HTS; bead flow cytometry, Alexa488-MEK5 binding to MEKK3; hits give low values; binding response (% of control), % at 10 µM; 5,900 compounds, 1.8% hits; AID 1894;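 active = binding response below 72% of control, or above a set upper limit, though filed actives all read lower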;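 also: 100% = DMSO only wells and 0% = binding blocked by excess unlabeled MEK5; lower values mean stronger disruption of MEK5 binding to MEKK3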
* = called active by the depositor; x = not tested or not shown; [ ] = dose if it differs, or a comment. Most compounds without a hit are left out; they make up all but 3.1% or so of the library.

SMILES | PREPL inh | MEKK2mut PB1 HTS | Apaf-1 inh | UBC13 inh | MEKK3 PB1 HTS | MEKK2 WT-MEK5 | MEKK2wt confirm | MEKK2mut confirm | MEKK3-MEK5 inh
COc1cccc(NC(=O)c2nc3ncccn3n2)c1 | 3 | -18 | 3 | 16 | 2.0*[inhibitor] | 2.0*[inhibitor] | 105 | 3 | 102
C#CCOCCOCCOCCNc1nc(N2CCN(C(=O)[C@H]([C@@H](C)CC)n3cc([C@@H](N)CC(C)C)nn3)CC2)nc(N2CCN(C(=O)[C@H](CCCCN)n3cc([C@@H](N)CC(C)C)nn3)CC2)n1 | 13 | 23 | -1 | 55* | 105 | 151* | 150 | 25 | 107
O=C(NCCCN1CCCC1=O)c1c(O)nc2ccccn2c1=O | -1 | -1 | -5 | 7 | 97 | 95 | x | x | x
CCOC(=O)c1ccc(NC(=O)CSc2nc(=O)n3cccc(C)c3n2)cc1 | -1 | x | 10 | -11 | x | x | x | x | x
O=C(Nc1ccc(OC(F)F)c(Cl)c1)c1cccc(OC(F)F)c1 | 7 | 27 | 11 | 2 | 106 | 151* | 113 | 6 | 107
Cc1cccc(C(=O)NCc2nnc3c4ccccc4c(-c4ccccc4)nn23)c1 | 7 | 0 | 28 | -21 | 146* | 107 | 95 | -4 | 94
COc1ccc(CNCCNC(=O)c2ccco2)c(OC)c1OC | 7 | 6 | -3 | 0 | 127* | 114 | 103 | 3 | 102
Cc1ccc(NC(=O)C2CC(=O)N(Cc3ccco3)C2)cc1 (centres undefined) | -3 | 8 | -6 | 1 | 104 | 103 | x | x | x
CC(C)CC(=O)NC(=S)Nc1cccc(NC(=O)c2ccccc2)c1 | -17 | -1 | 15 | 3 | 154* | 105 | 105 | 3 | 103
CCn1c(SCC(=O)N/N=C/C=C/c2ccco2)nnc1-c1ccccc1 | 4 | 0 | -3 | -5 | 128* | 106 | 103 | 4 | 100
CC1(C)OC(=O)N(c2ccccc2)C12C=Cc1c(ccc3ccccc13)O2 (centres undefined) | 12 | 3 | 20 | -10 | 113 | 100 | x | x | x
COCCC(=O)N1CCC(Oc2ccc(C(=O)NC(C)CCn3cccn3)cc2)CC1 (centres undefined) | x | 3 | -2 | 3 | 101 | 100 | x | x | x
CC(C)(C)c1ccc(/C=C/C(=O)c2ccc(NC3=NCCCS3)cc2)cc1 | -3 | 32 | -3 | 16 | 109 | 139* | 149 | 21 | 105
COc1ccc(OC)c(NC(=O)C2CCN(C(=O)C3CC(=O)N(c4ccc(C)cc4)C3)CC2)c1 (centres undefined) | 0 | 4 | 7 | -4 | 100 | 100 | x | x | x
CCn1ccnc1CN(C)Cc1nc(-c2ccc(C(=O)OC)cc2)no1 | 7 | -1 | 3 | 7 | 101 | 99 | x | x | x
Cc1ccc(/C=N/n2c(-c3ccc(Cl)cc3)n[nH]c2=S)o1 | -2 | 0 | -16 | -8 | 106 | 99 | x | x | x
Cc1cc(C)nc(SCC(=O)n2c3c(c4ccccc42)CCCC3)n1 | -3 | 0 | -3 | 11 | 153* | 106 | 105 | 5 | 104
NNC(=O)Cn1nc(-c2ccccc2)c2ccccc2c1=O | x | -51 | 4 | -5 | 2.0*[inhibitor] | 3.0*[inhibitor] | 105 | 4 | 105
COc1ccc2c(c1)C(=O)/C(=C/C=C/c1ccccc1)CC2 | -10 | -1 | 23 | 6 | 90 | 71*[inhibitor] | 86 | -7 | 99

Screening results from PubChem BioAssay.
